# Measurements taken from ChEMBL document CHEMBL1124186, “Synthesis and evaluation of tylosin-related macrolides modified at the aldehyde function: a new series of orally effective antibiotics” (1988).
# How the values were obtained:
# Rattus norvegicus [1] = test: Peripheral plasma levels in rats after oral administration of 100 mg/kg dose for 0.25 hr; format: functional, organism-based; parameters: dose 100 mg/kg
# Procedure, shortened: (§1)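 Rats received 100 mg/kg orally and were sampled for peripheral plasma. Concentrations were measured by Micrococcus luteus agar-diffusion microbiological assay in Antibiotic Medium 1, with zone sizes converted using the standard curve for the appropriate compound. Each value is the average of three rats per time point.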
# Rattus norvegicus [2] = test: Peripheral plasma levels in rats after oral administration of 100 mg/kg dose for 1 hr; format: functional, organism-based; parameters: dose 100 mg/kg; procedure, shortened: as §1
# Staphylococcus aureus [3] = test: In vivo effective dose against experimental infections in mice Staphylococcus aureus X1 when administered sc; format: functional
# Rattus norvegicus [4] = test: Peripheral plasma levels in rats after oral administration of 100 mg/kg dose for 0.5 hr; format: functional, organism-based; parameters: dose 100 mg/kg; procedure, shortened: as §1
# Mus musculus [5] = test: Peripheral plasma levels in mice after oral administration of 100 mg/kg dose for 1 hr; format: functional, organism-based; parameters: dose 100 mg/kg
# Procedure, shortened: (§2)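 Mice were given the compound orally and sampled for peripheral plasma at each time point. Plasma was assayed microbiologically against Micrococcus luteus seeded in Antibiotic Medium 1. Inhibition zone sizes were read, and concentrations were calculated from each compound's own standard curve. Each value is the mean of five mice per time point.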
# Streptococcus pyogenes [6] = test: In vivo effective dose against experimental infections in rodent caused by Streptococcus pyogenes C203 when administered sc; format: functional
# Mus musculus [7] = test: Peripheral plasma levels in mice after oral administration of 100 mg/kg dose for 2 hr; format: functional, organism-based; parameters: dose 100 mg/kg; procedure, shortened: as §2
# Rattus norvegicus [8] = test: Peripheral plasma levels in rats after oral administration of 100 mg/kg dose for 4 hr; format: functional, organism-based; parameters: dose 100 mg/kg; procedure, shortened: as §1
# Streptococcus pneumoniae [9] = test: In vitro antimicrobial activity against Streptococcus pneumoniae; format: functional
# Staphylococcus aureus [10] = test: In vitro antimicrobial activity against Staphylococcus aureus X1; format: functional
# Streptococcus pyogenes [11] = test: In vitro antimicrobial activity against Streptococcus pyogenes C203; format: functional
# Streptococcus pyogenes [12] = test: In vivo effective dose against experimental infections in rodent caused by Streptococcus pyogenes C203 when administered orally; format: functional; conditions: po
# Rattus norvegicus [13] = test: Peripheral plasma levels in rats after oral administration of 100 mg/kg dose for 2 hr; format: functional, organism-based; parameters: dose 100 mg/kg; procedure, shortened: as §1
# Enterococcus faecium = test: In vitro antimicrobial activity against Streptococcus faecium X66; format: functional, streptococcus fae-cium
# Haemophilus influenzae [14] = test: In vitro antimicrobial activity against Haemophilus influenzae.; format: functional
# Staphylococcus aureus [15] = test: In vivo effective dose against experimental infections in mice Staphylococcus aureus X1 when administered orally; format: functional; conditions: po
# Streptococcus pneumoniae [16] = test: In vivo effective dose against experimental infections in mice Strep. pneumoniae park when administered orally; format: functional; conditions: po
# Streptococcus pneumoniae [17] = test: In vivo effective dose against experimental infections in mice Strep. pneumoniae park when administered sc; format: functional
# [18] = system: Staphylococcus epidermidis; test: In vitro antimicrobial activity against Staphylococcus epidermidis EPI1; format: functional
# Mus musculus [19] = test: Peripheral plasma levels in mice after oral administration of 100 mg/kg dose for 0.5 hr; format: functional, organism-based; parameters: dose 100 mg/kg; procedure, shortened: as §2
# Staphylococcus aureus [20] = test: In vitro antimicrobial activity against aerobic bacteria Staphylococcus aureus V135; format: functional
# Streptococcus [21] = test: In vitro antimicrobial activity against aerobic bacteria Streptococcus D 9960; format: functional
# Eikenella corrodens = test: In vitro antimicrobial activity against anaerobic bacteria bacteroides corrodens 1874; format: functional
# Streptococcus pneumoniae [22] = test: In vivo effective dose against experimental infections in mice Streptococcus pneumoniae park when administered sc; format: functional
# Staphylococcus aureus [23] = test: In vitro antimicrobial activity against aerobic bacteria Staphylococcus aureus X400; format: functional
# [24] = In vitro antimicrobial activity against anaerobic bacteria peptostreptococcus intermedius 1264; format: functional
# Streptococcus pneumoniae [25] = test: In vitro antimicrobial activity against aerobic bacteria Streptococcus pneumoniae B1-438; format: functional, streptococcus pneum
# [26] = system: Staphylococcus epidermidis; test: In vitro antimicrobial activity against aerobic bacteria Streptococcus epi 270; format: functional
# Streptococcus pneumoniae [27] = test: In vivo effective dose against experimental infections in mice Streptococcus pneumoniae park when administered orally; format: functional; conditions: po
# [28] = system: Staphylococcus epidermidis; test: In vitro antimicrobial activity against aerobic bacteria Streptococcus epi 222; format: functional
# Collinsella aerofaciens = test: In vitro antimicrobial activity against anaerobic bacteria eubacterium aerofaciens 1235; format: functional
# [29] = system: Haemophilus parainfluenzae; test: In vitro antimicrobial activity against aerobic bacteria Haemophilus parainfluenzae 9796; format: functional
# Clostridium septicum = test: In vitro antimicrobial activity against anaerobic bacteria clostridium septicum 1128; format: functional
# [30] = system: Bacteroides thetaiotaomicron; test: In vitro antimicrobial activity against anaerobic bacteria bacteroides thetaiotaomicron 1438; format: functional
# Streptococcus [31] = test: In vitro antimicrobial activity against aerobic bacteria Streptococcus D 8043; format: functional
# Staphylococcus aureus [32] = test: In vitro antimicrobial activity against aerobic bacteria Staphylococcus aureus 513E; format: functional
# [33] = system: Fusobacterium necrophorum; test: In vitro antimicrobial activity against anaerobic bacteria usobacterium necrophorum 6054A; format: functional
# [34] = system: Peptostreptococcus anaerobius; test: In vitro antimicrobial activity against anaerobic bacteria eubacterium peptostreptococcus anaerobius 1428,; format: functional
# [35] = system: Prevotella melaninogenica; test: In vitro antimicrobial activity against anaerobic bacteria bacteroides melaninogenicus 1856,; format: functional
# Staphylococcus aureus [36] = test: In vitro antimicrobial activity against aerobic bacteria Staphylococcus aureus V41; format: functional
# Bacteroides fragilis [37] = test: In vitro antimicrobial activity against anaerobic bacteria bacteroides fragilis 1877; format: functional
# Haemophilus influenzae [38] = test: In vitro antimicrobial activity against aerobic bacteria Haemophilus influenzae MX366,; format: functional
# Clostridium perfringens = test: In vitro antimicrobial activity against anaerobic bacteria clostridium perfringens 81,; format: functional
# Clostridioides difficile = test: In vitro antimicrobial activity against anaerobic bacteria Clostridium difficile 2994; format: functional
# Anaerococcus prevotii = test: In vitro antimicrobial activity against anaerobic bacteria peptococcus prevoti 1281; format: functional
# Phocaeicola vulgatus = test: In vitro antimicrobial activity against anaerobic bacteria bacteroides vulgatus 1211; format: functional
# Streptococcus [39] = test: In vitro antimicrobial activity against aerobic bacteria Streptococcus D 2041; format: functional
# Haemophilus influenzae [40] = test: In vitro antimicrobial activity against aerobic bacteria Haemophilus influenzae 76; format: functional
# Streptococcus [41] = test: In vitro antimicrobial activity against aerobic bacteria Streptococcus B 5; format: functional
# Bacteroides fragilis [42] = test: In vitro antimicrobial activity against anaerobic bacteria bacteroides fragilis 1936B,; format: functional
# Bacteroides fragilis [43] = test: In vitro antimicrobial activity against anaerobic bacteria bacteroides fragilis 111; format: functional
# Chlamydia trachomatis = test: In vitro antimicrobial activity against chlamydia trachomatis.; format: functional
# Fusobacterium = test: In vitro antimicrobial activity against anaerobic bacteria fusobacterium symbiosum 1470; format: functional
# Haemophilus influenzae [44] = test: In vitro antimicrobial activity against aerobic bacteria Haemophilus influenzae 465; format: functional
# [45] = system: Peptoniphilus asaccharolyticus; test: In vitro antimicrobial activity against anaerobic bacteria peptococcus asaccharolyticus 1302; format: functional
# Staphylococcus aureus [46] = test: In vitro antimicrobial activity against aerobic bacteria Staphylococcus aureus V140,; format: functional
# [47] = system: Prevotella melaninogenica; test: In vitro antimicrobial activity against anaerobic bacteria bacteroides melaninogenicus 2736; format: functional
# Cutibacterium acnes = test: In vitro antimicrobial activity against anaerobic bacteria propionibacterium acnes 79; format: functional
# Streptococcus [48] = test: In vitro antimicrobial activity against aerobic bacteria Streptococcus B 14; format: functional
smiles,measurement,setting,value
CC[C@H]1OC(=O)C[C@@H](O)[C@H](C)[C@@H](O[C@@H]2O[C@H](C)[C@@H](O)[C@H](N(C)C)[C@H]2O)[C@@H](CCN2CCCCCCC2)C[C@@H](C)C(=O)/C=C/C(C)=C/[C@@H]1CO[C@@H]1O[C@H](C)[C@@H](O)[C@@H](OC)[C@H]1OC,Concentration,Rattus norvegicus [1],0.3 µg/mL
same,Concentration,Rattus norvegicus [2],0.2 µg/mL
same,ED50,Staphylococcus aureus [3],2 mg/kg
same,Concentration,Rattus norvegicus [4],0.4 µg/mL
same,Concentration,Mus musculus [5],0.1 µg/mL
same,ED50,Streptococcus pyogenes [6],0.9 mg/kg
same,Concentration,Mus musculus [7],0.1 µg/mL
same,Concentration,Rattus norvegicus [8],0.2 µg/mL
same,MIC,Streptococcus pneumoniae [9],0.25 µg/mL
same,MIC,Staphylococcus aureus [10],0.5 µg/mL
same,MIC,Streptococcus pyogenes [11],0.25 µg/mL
same,ED50,Streptococcus pyogenes [12],20 mg/kg
same,Concentration,Rattus norvegicus [13],1.1 µg/mL
same,MIC,Enterococcus faecium,4 µg/mL
same,MIC,Haemophilus influenzae [14],8 µg/mL
same,ED50,Staphylococcus aureus [15],25 mg/kg
same,ED50,Streptococcus pneumoniae [16],> 50 mg/kg
same,ED50,Streptococcus pneumoniae [17],> 20 mg/kg
same,MIC,[18],0.5 µg/mL
same,Concentration,Mus musculus [19],0.1 µg/mL
CC[C@H]1OC(=O)C[C@@H](O)[C@H](C)[C@@H](O[C@@H]2O[C@H](C)[C@@H](O)[C@H](N(C)C)[C@H]2O)[C@@H](CCOc2ccc(-c3ccccc3)cc2)C[C@@H](C)C(=O)/C=C/C(C)=C/[C@@H]1CO[C@@H]1O[C@H](C)[C@@H](O)[C@@H](OC)[C@H]1OC,MIC,Staphylococcus aureus [20],0.25 µg/mL
same,MIC,Streptococcus [21],0.5 µg/mL
same,MIC,Eikenella corrodens,2 µg/mL
same,ED50,Streptococcus pneumoniae [22],> 20 mg/kg
same,MIC,Staphylococcus aureus [23],0.25 µg/mL
same,MIC,[24],< 0.5 µg/mL
same,MIC,Streptococcus pneumoniae [25],32 µg/mL
same,MIC,[26],128 µg/mL
same,ED50,Streptococcus pneumoniae [27],37 mg/kg
same,MIC,[28],0.12 µg/mL
same,ED50,Streptococcus pyogenes [6],> 10 mg/kg
same,MIC,Collinsella aerofaciens,< 0.5 µg/mL
same,MIC,[29],32 µg/mL
same,MIC,Clostridium septicum,< 0.5 µg/mL
same,MIC,[30],2 µg/mL
same,MIC,Streptococcus pneumoniae [9],0.25 µg/mL
same,MIC,Streptococcus [31],0.25 µg/mL
same,MIC,Staphylococcus aureus [10],0.5 µg/mL
same,MIC,Streptococcus pyogenes [11],0.25 µg/mL
same,MIC,Staphylococcus aureus [32],0.25 µg/mL
same,ED50,Streptococcus pyogenes [12],25 mg/kg
same,MIC,[33],4 µg/mL
same,MIC,[34],< 0.5 µg/mL
same,MIC,[35],< 0.5 µg/mL
same,MIC,Enterococcus faecium,0.5 µg/mL
same,MIC,Staphylococcus aureus [36],0.25 µg/mL
same,MIC,Haemophilus influenzae [14],16 µg/mL
same,MIC,Bacteroides fragilis [37],2 µg/mL
same,MIC,Haemophilus influenzae [38],16 µg/mL
same,MIC,Clostridium perfringens,< 0.5 µg/mL
same,MIC,Clostridioides difficile,< 0.5 µg/mL
same,MIC,Anaerococcus prevotii,1 µg/mL
same,MIC,Phocaeicola vulgatus,< 0.5 µg/mL
same,MIC,Streptococcus [39],0.5 µg/mL
same,MIC,Haemophilus influenzae [40],16 µg/mL
same,MIC,[18],0.5 µg/mL
same,MIC,Streptococcus [41],2 µg/mL
same,MIC,Bacteroides fragilis [42],4 µg/mL
same,MIC,Bacteroides fragilis [43],4 µg/mL
same,MIC,Chlamydia trachomatis,> 2 µg/mL
same,MIC,Fusobacterium,2 µg/mL
same,MIC,Haemophilus influenzae [44],16 µg/mL
same,MIC,[45],< 0.5 µg/mL
same,MIC,Staphylococcus aureus [46],0.25 µg/mL
same,MIC,[47],< 0.5 µg/mL
same,MIC,Cutibacterium acnes,< 0.5 µg/mL
same,MIC,Streptococcus [48],1 µg/mL
